Inhibition and Ki data for five compounds are collected here from ChEMBL document CHEMBL1949524, “Chiral indolo[3,2-f][3]benzazecine-type dopamine receptor antagonists: synthesis and activity of racemic and enantiopure derivatives” (J Med Chem, 2011).

Active and inactive are the calls of the source. No cut-off for these calls is given here. Where only a bound is given, the exact number is not on record here.

Test [1] deals with T1, D(2) dopamine receptor (Homo sapiens, UniProt P14416). Nature of the test: Antagonist activity at human dopamine D2L receptor expressed in HEK293 cells assessed inhibition of as quinpirole-induced Ca2+ influx by fluorescence analysis. The test is classed as functional, cell-based. An outline of the steps: (§1)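 HEK293 cells stably expressing the relevant dopamine receptor were loaded with a fluorescent dye and preincubated with rising concentrations of test compound. Agonist was then added: SKF 38393 for D1, quinpirole for D2. Ca2+-induced fluorescence was read on a microplate reader.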
T1 sequence (P14416 whole entry): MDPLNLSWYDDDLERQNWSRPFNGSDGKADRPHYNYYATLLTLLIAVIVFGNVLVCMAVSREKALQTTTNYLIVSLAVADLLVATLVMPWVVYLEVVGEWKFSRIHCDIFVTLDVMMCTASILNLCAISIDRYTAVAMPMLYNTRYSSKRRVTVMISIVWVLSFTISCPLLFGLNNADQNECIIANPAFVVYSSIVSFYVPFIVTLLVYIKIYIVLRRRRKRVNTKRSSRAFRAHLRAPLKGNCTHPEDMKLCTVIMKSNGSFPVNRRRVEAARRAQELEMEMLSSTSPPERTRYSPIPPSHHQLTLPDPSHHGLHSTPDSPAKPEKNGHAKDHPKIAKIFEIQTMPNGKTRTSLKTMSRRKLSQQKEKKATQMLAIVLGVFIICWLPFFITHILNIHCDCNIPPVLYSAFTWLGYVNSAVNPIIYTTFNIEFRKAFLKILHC

Test [2] concerns the target T2, D(1A) dopamine receptor (Homo sapiens, UniProt P21728). Nature of the test: Displacement of [3H]SCH23390 from human dopamine D1 receptor expressed in human HEK293 cells. The test is classed as cell-based. The gist of the method: (§2)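 Radioligand binding at human receptors, with Ki as the read-out. Ki is the mean (±SEM) of two to three experiments, each run in triplicate.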
A general note: In a radioligand displacement assay an active substance lowers the binding of a labelled ligand.

Test [3] concerns the target D(3) dopamine receptor (Homo sapiens, UniProt P35462). The test can be described thus: Displacement of [3H]spiperone from human dopamine D3 receptor expressed in human HEK293 cells. The test is classed as cell-based. An outline of the steps: as §2
Test [4] has as its target T3, D(4) dopamine receptor (Homo sapiens, UniProt P21917).
T3 sequence (P21917 whole entry): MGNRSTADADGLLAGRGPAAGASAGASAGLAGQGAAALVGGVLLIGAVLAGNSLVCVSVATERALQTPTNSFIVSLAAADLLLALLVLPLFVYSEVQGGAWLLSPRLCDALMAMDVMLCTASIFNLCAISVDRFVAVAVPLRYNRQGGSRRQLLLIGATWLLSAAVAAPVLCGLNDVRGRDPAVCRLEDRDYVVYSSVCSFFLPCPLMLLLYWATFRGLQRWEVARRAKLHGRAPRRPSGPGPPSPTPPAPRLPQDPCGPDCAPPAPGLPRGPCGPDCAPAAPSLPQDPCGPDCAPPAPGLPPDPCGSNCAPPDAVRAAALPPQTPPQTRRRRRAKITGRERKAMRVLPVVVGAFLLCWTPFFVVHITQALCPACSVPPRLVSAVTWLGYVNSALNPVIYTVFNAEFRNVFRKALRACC
Nature of the test: Displacement of [3H]spiperone from human dopamine D4.4 receptor expressed in CHO cells. The test is classed as cell-based. An outline of the steps:
as §2

In test [5] the target is D(1B) dopamine receptor (Homo sapiens, UniProt P21918). The test can be described thus: Displacement of [3H]SCH23390 from human dopamine D5 receptor expressed in human HEK293 cells. The test is classed as cell-based. An outline of the steps:
as §2

Test [6] has as its target T1, D(2) dopamine receptor. The test can be described thus: Displacement of [3H]spiperone from human dopamine D2L receptor expressed in human HEK293 cells. The test is classed as cell-based. An outline of the steps:
as §2

Test [7] concerns the target T2, D(1A) dopamine receptor. The test can be described thus: Antagonist activity at human dopamine D1 receptor expressed in HEK293 cells assessed as inhibition of SKF38393-induced Ca2+ influx by fluorescence analysis. The test is classed as functional, cell-based. An outline of the steps:
as §1

Sequence of D(3) dopamine receptor (P35462 whole entry): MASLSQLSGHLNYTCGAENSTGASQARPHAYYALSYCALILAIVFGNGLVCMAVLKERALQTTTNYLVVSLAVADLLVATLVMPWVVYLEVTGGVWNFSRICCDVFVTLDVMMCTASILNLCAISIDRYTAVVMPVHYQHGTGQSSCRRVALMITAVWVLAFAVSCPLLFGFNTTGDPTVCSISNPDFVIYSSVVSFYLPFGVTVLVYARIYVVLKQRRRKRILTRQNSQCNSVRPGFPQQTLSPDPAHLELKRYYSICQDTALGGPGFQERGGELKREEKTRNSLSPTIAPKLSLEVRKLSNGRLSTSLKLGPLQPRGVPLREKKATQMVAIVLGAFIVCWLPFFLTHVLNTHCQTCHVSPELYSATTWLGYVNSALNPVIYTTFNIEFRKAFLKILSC
Sequence of D(1B) dopamine receptor (P21918 whole entry): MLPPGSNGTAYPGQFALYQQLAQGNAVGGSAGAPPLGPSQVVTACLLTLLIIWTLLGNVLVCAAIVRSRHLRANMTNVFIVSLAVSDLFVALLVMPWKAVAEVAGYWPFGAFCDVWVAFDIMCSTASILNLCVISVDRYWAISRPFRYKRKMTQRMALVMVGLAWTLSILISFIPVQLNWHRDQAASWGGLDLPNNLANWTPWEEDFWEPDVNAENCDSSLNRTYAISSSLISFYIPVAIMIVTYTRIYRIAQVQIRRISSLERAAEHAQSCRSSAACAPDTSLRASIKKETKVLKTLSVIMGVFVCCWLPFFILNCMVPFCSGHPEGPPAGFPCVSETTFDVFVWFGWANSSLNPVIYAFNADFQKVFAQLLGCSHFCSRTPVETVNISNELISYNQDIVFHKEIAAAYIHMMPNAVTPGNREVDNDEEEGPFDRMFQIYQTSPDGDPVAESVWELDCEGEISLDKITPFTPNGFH
T2 sequence (P21728 whole entry): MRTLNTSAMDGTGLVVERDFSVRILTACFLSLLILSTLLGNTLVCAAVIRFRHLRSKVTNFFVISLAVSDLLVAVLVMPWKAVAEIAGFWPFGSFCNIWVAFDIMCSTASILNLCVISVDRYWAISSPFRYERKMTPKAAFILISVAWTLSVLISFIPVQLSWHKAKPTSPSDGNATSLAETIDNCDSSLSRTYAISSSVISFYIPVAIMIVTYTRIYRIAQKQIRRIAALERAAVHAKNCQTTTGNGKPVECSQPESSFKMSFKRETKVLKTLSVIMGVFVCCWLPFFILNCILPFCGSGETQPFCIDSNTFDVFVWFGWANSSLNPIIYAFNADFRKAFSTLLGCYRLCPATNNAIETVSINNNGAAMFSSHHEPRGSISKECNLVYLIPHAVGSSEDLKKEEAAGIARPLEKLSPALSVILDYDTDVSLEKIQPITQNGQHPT

In the case of `CN1CCc2ccccc2Cc2[nH]c3ccccc3c2C[C@H]1CO`, the inhibition entry in test [1] and in test [7] was “Active” in each case. The Ki – broadly, a dissociation constant, usually derived from enzyme kinetics or from competition with a known ligand – in test [2] is 114 nM; in test [3] it was 4680 nM; in test [4] it was 4860 nM; in test [5] it was 91.4 nM; in test [6], 2920 nM.
`C[C@H]1Cc2c([nH]c3ccccc23)Cc2ccccc2CCN1C`: the inhibition entry in test [1] and in test [7] was “Active” throughout. For the same compound, the Ki in test [2] came to 6.1 nM; in test [3] it was 304 nM; in test [4], 64.1 nM; in test [5], 4.4 nM; in test [6] it was 85.3 nM.
`C[C@@H]1Cc2c([nH]c3ccccc23)Cc2ccccc2CCN1C`: the inhibition entry in test [1] and in test [7] was “Active” each time. Moreover, the Ki was 640 nM in test [2]; over 10000 nM in test [3]; over 10000 nM in test [4]; 389 nM in test [5]; over 10000 nM in test [6].
For `CN1CCc2ccccc2Cc2[nH]c3ccccc3c2CC1C(=O)O` (racemic), the inhibition entry in test [1] and in test [7] was “Active” in each case. Besides, the Ki was over 10000 nM in test [2]; over 10000 nM in test [3]; over 10000 nM in test [4]; 657 nM in test [5]; over 10000 nM in test [6].
In the case of `CN1CCc2ccccc2Cc2[nH]c3ccccc3c2C[C@@H]1CO`, the inhibition result in test [1] and in test [7] was “Active” in each case. In addition, the Ki in test [2] amounted to 10.3 nM; in test [3], 681 nM; in test [4], 408 nM; in test [5], 11.4 nM; in test [6], 268 nM.
